Experimental data as given in ChEMBL document CHEMBL1128578, “Synthesis and cytotoxicity of novel lignans” (J Med Chem, 1995).
pIC50: −log10 of the molar value.

Tests used:
[1] = test system: GLC4 cell line; assay: Cytotoxic effect against GLC4 (human small cell lung carcinoma cell line) using the microculture tetrazolium (MTT) assay based on 2 hr incubation; type: functional
Summary of the method: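 GLC4 SCLC cells (suspension, RPMI 1640 + 10% heat-inactivated FCS, 37 °C, 5% CO2), exponential phase, >90% viable; 3750 cells/well. Compounds diluted from 200× DMSO stocks (≤0.25% DMSO final), up to 100 μM; exposed 2 h, washed three times, then cultured 4 days. MTT 3 h 45 min, formazan in DMSO, A520; IC50 from % growth inhibition, triplicate separate experiments.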

[2] = test system: GLC4 cell line; assay: Cytotoxic effect against GLC4 (human small cell lung carcinoma cell line) using the microculture tetrazolium (MTT) assay based on continuous incubation; type: functional
Summary of the method: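 GLC4 cells in exponential growth (>90% viable by trypan blue) seeded at 3750/well in RPMI 1640 + 10% FCS; compounds from 200× DMSO stocks, final DMSO ≤0.25%, top concentration 100 μM, present continuously for 4 days at 37 °C, 5% CO2. MTT added for 3 h 45 min, formazan dissolved in DMSO, absorbance 520 nm; IC50 = 50% growth inhibition; n=3 separate experiments.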

Row | Compound | pIC50 ([1]; Homo sapiens, GLC4, 2 h) | pIC50 ([2]; Homo sapiens, GLC4) | pIC50 ([1]; glc4) | pIC50 ([2]; glc4)
1 | COc1cc([C@@H]2c3cc4c(cc3[C@H](O)[C@H]3COC(=O)[C@H]23)OCO4)cc(OC)c1O | 5.51 | 7.52 |  | 
2 | COc1cc([C@@H]2c3cc4c(c(OC)c3[C@H](O)[C@H]3COC(=O)[C@H]23)OCO4)cc(OC)c1OC | 6.60 | 7.22 |  | 
3 | COc1cc(C[C@H]2C(=O)O[C@@H](OC3CC(C)CCC3C(C)C)[C@@H]2C(Sc2ccccc2)(Sc2ccccc2)c2ccc3c(c2)OCO3)ccc1OCc1ccccc1 (stereo partly drawn) |  | < 4.00 |  | 
4 | COc1cc([C@@H]2c3cc4c(cc3[C@@H](O[C@@H]3O[C@@H]5CO[C@@H](c6cccs6)O[C@H]5[C@H](O)[C@H]3O)[C@H]3COC(=O)[C@H]23)OCO4)cc(OC)c1O [TENIPOSIDE] | 5.55 | 6.32 |  | 
5 | CC1CCC(C(C)C)C(O[C@@H]2OC(=O)[C@H](Cc3ccc4c(c3)OCO4)[C@H]2Cc2ccc3c(c2)OCO3)C1 (stereo partly drawn) |  | 4.36 |  | 
6 | CISPLATIN |  |  | 5.34 | 5.96
7 | COc1cc([C@@H](O)[C@H]2C(=O)O[C@@H](OC3CC(C)CCC3C(C)C)[C@@H]2C2(c3ccc(O)c(O)c3OC)SCCCS2)cc(OC)c1OCc1ccccc1 (stereo partly drawn) | < 4.00 | 5.00 |  | 
8 | COc1cc([C@@H](O)[C@H]2C(=O)O[C@@H](OC3CC(C)CCC3C(C)C)[C@@H]2C2(c3ccc4c(c3OC)OCO4)SCCCS2)cc(OC)c1OCc1ccccc1 (stereo partly drawn) |  | 4.32 |  | 
9 | COc1cc(C[C@H]2C(=O)OC[C@@H]2Cc2ccc3c(c2)OCO3)ccc1O | < 4.00 | 5.19 |  | 
10 | COc1cc([C@@H]2c3cc4c(cc3[C@H](O)[C@H]3COC(=O)[C@H]23)OCO4)cc(OC)c1OC [PODOFILOX] | 6.82 | 7.22 |  | 
11 | O=C1C[C@@H](C2(c3ccc4c(c3)OCO4)SCCCS2)CO1 |  | 4.44 |  | 
12 | COc1cc([C@@H]2c3cc4c(cc3C[C@H]3COC(=O)[C@@H]32)OCO4)cc(OC)c1OC [DESOXYPODOPHYLLOTOXIN] | 6.92 | 8.10 |  | 
13 | COc1cc([C@@H](O)[C@H]2C(=O)O[C@@H](OC3CC(C)CCC3C(C)C)[C@@H]2C2(c3ccc4c(c3OC)OCO4)SCCCS2)cc(OC)c1OC (stereo partly drawn) | 4.12 | 5.06 |  | 
14 | COc1c(C2([C@@H]3CC(=O)O[C@H]3OC3CC(C)CCC3C(C)C)SCCCS2)ccc2c1OCO2 (stereo partly drawn) |  | 4.54 |  | 
15 | COc1c(C2([C@H]3COC(=O)C3)SCCCS2)ccc2c1OCO2 |  | 4.27 |  | 
16 | COc1cc([C@@H]2c3cc4c(cc3[C@H](O[C@@H]3O[C@H](CO)[C@@H](O)[C@H](O)[C@H]3O)[C@H]3COC(=O)[C@H]23)OCO4)cc(OC)c1OC | 4.24 | 5.00 |  | 
17 | COc1cc([C@@H]2c3cc4c(cc3[C@@H](O[C@@H]3O[C@@H]5CO[C@@H](C)O[C@H]5[C@H](O)[C@H]3O)[C@H]3COC(=O)[C@H]23)OCO4)cc(OC)c1O [ETOPOSIDE] | 5.40 | 6.09 |  | 
18 | COc1ccc(C[C@H]2[C@H](OC3CC(C)CCC3C(C)C)OC(=O)[C@@H]2Cc2ccc(OC)c(OC)c2)cc1OC (stereo partly drawn) |  | 4.46 |  | 
19 | COc1cc([C@@H](O)[C@H]2C(=O)O[C@@H](OC3CC(C)CCC3C(C)C)[C@@H]2C(=O)c2ccc3c(c2OC)OCO3)cc(OC)c1OC (stereo partly drawn) | 5.14 | 5.77 |  | 
20 | CO[C@@H]1OC(=O)[C@H](Cc2ccc3c(c2)OCO3)[C@H]1C(Sc1ccccc1)(Sc1ccccc1)c1ccc2c(c1)OCO2 |  | < 4.00 |  | 
21 | CC1CCC(C(C)C)C(O[C@@H]2OC(=O)[C@H](Cc3ccc4c(c3)OCO4)[C@H]2C(Sc2ccccc2)(Sc2ccccc2)c2ccc3c(c2)OCO3)C1 (stereo partly drawn) |  | 4.40 |  | 
